Yeast life ext: compounds extending yeast replicative lifespan, primary screen, S. cerevisiae, OD615; S. cerevisiae growth with nicotinamide; deaD strain in restrictive glucose medium; hit rate 0.68% among 130,000; inhibition of the nicotinamide effect, % at 10 µM; AID 775, 2007;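 active means inhibition above a set limit, placed 3 SD over the median of all compounds, cut at about 26% in these data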;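 further: 0% = nicotinamide-treated wells and 100% = cells grown without nicotinamide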
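Buffer or medium: CSMM-D glucose medium, restrictive; test system: modified budding yeast, DeaD strain; compound: single dose 10 µM compound, 0.25% DMSO; schedule: culture preincubation 4 h, compound exposure 48 h, both 30 °C; detection: optical density (absorbance) at 615 nm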
Yeast growth inh: growth inhibitors of yeast BB579 in restrictive medium, primary screen, yeast lifespan-shortening project, S. cerevisiae; OD615, 48 h; AID 804, 2007; inhibition, % at 10 µM; hit rate 0.51% among 140,000;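 active means inhibition above a set limit, 3 SD over the mean compound inhibition, cut at about 44% in these data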
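System: Saccharomyces cerevisiae DeaD strain BB579, replicative lifespan model yeast | Buffer or medium: Restrictive glucose-based CSMM-D medium | Times: 4 h preincubation and 48 h exposure at 30 °C | Detection: OD615 turbidity measurement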
RAM network inh: inhibitors of the yeast RAM network, primary screen, dse1pr::URA3 reporter, 5-FOA selection. hit rate 1.8% among 190,000. S. cerevisiae dse1pr::URA3 reporter, 5-FOA growth OD615, 2 d; analog-sensitive cbk1-as2 kinase mutant strain. AID 868, 2007. inhibition, % at 50 µM;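 active means inhibition above a set limit, 3 SD over mean compound inhibition, cut at about 8.4% in these data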;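 further: 0% = DMSO-only wells with no growth and 100% = 10 µM 1-NA-PP1 full growth; inhibition rescues growth on 5-FOA so higher OD means more RAM inhibition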
SDO1 yeast rescue: growth rescue of sdo1-depleted yeast, primary screen, S. cerevisiae, bone marrow failure model; S. cerevisiae sdo1-depleted JHY4D growth rescue, OD600 30 h; hits give high values; pdr5 snq2 efflux-pump mutant strain; z-score at 10 µM; hit rate 0.21% among 140,000; AID 817, 2007;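 active means z-score above 3 at both the 24 hr and the 30 hr optical density reads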;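 further: z-score against mean and SD of all compound wells on the same plate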
sdo1 rescue conf: SDO1-depleted yeast growth rescue, concentration-response, diseases of bone marrow failure, JHY4D, OD600; OD recovery (concentration not given with the values); shares compounds with SDO1 yeast rescue; AID 949, 2007; S. cerevisiae JHY4D (SDO1-depleted) growth rescue, 30 h; hits give high values; efflux-deficient strain, SNQ2 and PDR5 mutated; hit rate 44% among 440;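 active means yeast growth recovered at 30 hours, either rising with dose fitted slope above 0.001 or with average optical density gain above 0.07, some results past the limit were not filed as active; inactive means growth falling with dose or no effect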;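 further: gain in OD600 from 0 h to 30 h averaged across all seven doses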
RAM efflux-def: 5-FOA growth of efflux-deficient control yeast, dose response, counter-screen for RAM network inhibitor project, S. cerevisiae, OD615; shares compounds with RAM network inh; S. cerevisiae efflux-deficient reporter strain, 5-FOA growth OD615, 2 days; max inhibition, %; 1,200 tested, under 10 active; call rule not given here;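 further: plate controls were vehicle for no effect and reference inhibitor for full effect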
The depositor's hits bear a star. Sampled rows, rich in hits. Any-hit rate of the full collection: about 2.7%.

`Cc1cccc(NP(=O)(Oc2ccccc2F)Oc2ccccc2F)c1` gave Yeast life ext 10, Yeast growth inh -43, RAM network inh 16*, SDO1 yeast rescue -0.96 and RAM efflux-def 2.
For O=C1/C(=C\c2ccc([N+](=O)[O-])cc2)N2CCC1CC2 the results were Yeast life ext 35*, Yeast growth inh -41, RAM network inh 1 and SDO1 yeast rescue 0.12.
For O=C(Nc1ccc(F)cc1F)c1cccnc1Oc1cccc(C(F)(F)F)c1 the results were Yeast life ext 36*, Yeast growth inh -43, RAM network inh 7 and SDO1 yeast rescue 0.31.
CCOC(=O)c1cc(CC)sc1/N=C/c1c(O)[nH]c(=S)[nH]c1=O was read as Yeast life ext -3, Yeast growth inh -19, RAM network inh 1, SDO1 yeast rescue 14* and sdo1 rescue conf 0.069.
`CCOc1ccc2nc(N=Nc3c(O)[nH]c(=S)[nH]c3=O)sc2c1` gave RAM network inh 12* and RAM efflux-def 6.
For CCN(CC)P(c1n(C)cc[n+]1C)N(CC)CC the results were RAM network inh 0.
`CCc1nnc(NS(=O)(=O)c2ccc(N=Cc3c(O)n(-c4ccc(Cl)cc4)c(=O)[nH]c3=O)cc2)s1` gave RAM network inh 1.
For O=P(Nc1ccccc1)(Nc1ccccc1)Oc1ccc(Cl)cc1 the results were Yeast life ext -4, Yeast growth inh 6, RAM network inh 5 and SDO1 yeast rescue -1.1.
`FC(F)(F)c1nc(N2CCN(c3ccccc3)CC2)nc2c1CCCCC2` gave Yeast life ext -7, Yeast growth inh -53, RAM network inh 14*, SDO1 yeast rescue 0.1 and RAM efflux-def 4.
For Cc1c(N=Nc2c(O)[nH]c(=S)[nH]c2=O)c(=O)n(-c2ccccc2)n1C the results were Yeast life ext -3, Yeast growth inh -4, RAM network inh 0 and SDO1 yeast rescue 0.15.
For C[N+]1(CC(COCc2ccccc2)OC(=O)Cc2ccccc2)CCOCC1 (configuration not stated) the results were Yeast life ext 2, Yeast growth inh -54, RAM network inh 1 and SDO1 yeast rescue 0.84.
`CC(=O)NNC(=O)CN1C(=O)CN=C(c2ccccc2)c2cc(Br)ccc21` gave RAM network inh 0.
O=C1/C(=C\c2cc3c(cc2Br)OCO3)N2CCC1CC2 was read as Yeast life ext 2, Yeast growth inh -27, RAM network inh 0 and SDO1 yeast rescue -1.7.
For CC1C(c2cccs2)=[N+]([O-])C(C)(C(=O)c2cccs2)N1O (configuration not stated) the results were Yeast life ext 0, Yeast growth inh -30, RAM network inh 1 and SDO1 yeast rescue 0.51.
Screening Cc1ccc(Cn2cc(C=O)c(-c3ccc(C)cc3)n2)cc1 returned Yeast life ext 1, Yeast growth inh -18, RAM network inh 16*, SDO1 yeast rescue -0.85 and RAM efflux-def 1.
`COc1ccccc1OP(=O)(Nc1cccnc1)Oc1ccccc1OC` gave Yeast life ext -1, Yeast growth inh 9, RAM network inh 2 and SDO1 yeast rescue 1.
COc1cccc(NP(=O)(Oc2ccc(Cl)cc2)Oc2ccc(Cl)cc2)c1 was read as Yeast life ext 4, Yeast growth inh -29, RAM network inh 15*, SDO1 yeast rescue -0.58 and RAM efflux-def 5.
For Cc1ccc(NP(=O)(Oc2ccccc2F)Oc2ccccc2F)cc1C the results were Yeast life ext 14, Yeast growth inh -36, RAM network inh 17*, SDO1 yeast rescue -1.4 and RAM efflux-def 2.
`C=CCSC1=N/C(=C\c2cc(OC)c3c(c2)OCO3)C(=O)S1` gave Yeast life ext -3, Yeast growth inh -35, RAM network inh 12*, SDO1 yeast rescue -0.61 and RAM efflux-def 3.
